Columns and labels:
[1] = Antiproliferative activity against human NCI-H146 cells after 4 days by WST8 assay; format: functional, cell-based; conditions: NCI-H146, 96 h
Procedure, shortened: (§1)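 Growth inhibition was measured as described previously. IC50 values come from growth curves.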

NCI-H1417 = assay: Antiproliferative activity against human NCI-H1417 cells after 4 days by WST8 assay; format: functional, cell-based; conditions: NCI-H1417, 96 h; procedure, shortened: as §1
NCI-H1963 = assay: Antiproliferative activity against human NCI-H1963 cells after 4 days by WST8 assay; format: functional, cell-based; conditions: NCI-H1963, 96 h; procedure, shortened: as §1
NCI-H146 [2] = assay: Induction of cell death in human NCI-H146 cells after 24 hrs by trypan blue assay; format: functional, cell-based
Procedure, shortened: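 H146 cells were treated for 24 h across a range of concentrations. Cell death was scored by trypan blue assay.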

NCI-H146 [3] = assay: Induction of apoptosis in human NCI-H146 cells assessed as caspase3 activation after 24 hrs by Western blot analysis; format: functional, cell-based
Procedure, shortened: (§2)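 H146 cells were treated for 24 h at a range of concentrations. Lysates were probed by Western blot with rabbit antibodies to PARP and caspase-3, detecting the cleaved forms. GAPDH served as loading control.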

NCI-H146 [4] = assay: Induction of apoptosis in human NCI-H146 cells assessed as PARP cleavage after 24 hrs by Western blot analysis; format: functional, cell-based; procedure, shortened: as §2
Bcl-2-like protein 1 = Bcl-2-like protein 1 (Homo sapiens, UniProt Q07817); assay: Inhibition of human N-terminal His8-tagged Bcl-XL expressed in Escherichia coli BL21(DE3) assessed as inhibition of Fluorescein-labeled BAK binding after 1 to 2 hrs by fluorescence polarization assay
[5] = target: Induced myeloid leukemia cell differentiation protein Mcl-1 (Homo sapiens, UniProt Q07820); assay: Inhibition of human N-terminal His8-tagged Mcl1 expressed in Escherichia coli BL21(DE3) assessed as inhibition of Fluorescein-labeled BID binding after 1 to 2 hrs by fluorescence polarization assay
[6] = Inhibition of human N-terminal His6-tagged Bcl2 isoform 2 expressed in Escherichia coli BL21(DE3) assessed as inhibition of Fluorescein-labeled BIM binding after 1 to 2 hrs by fluorescence polarization assay

Induced myeloid leukemia cell differentiation protein Mcl-1, sequence (Q07820 whole entry, canonical isoform): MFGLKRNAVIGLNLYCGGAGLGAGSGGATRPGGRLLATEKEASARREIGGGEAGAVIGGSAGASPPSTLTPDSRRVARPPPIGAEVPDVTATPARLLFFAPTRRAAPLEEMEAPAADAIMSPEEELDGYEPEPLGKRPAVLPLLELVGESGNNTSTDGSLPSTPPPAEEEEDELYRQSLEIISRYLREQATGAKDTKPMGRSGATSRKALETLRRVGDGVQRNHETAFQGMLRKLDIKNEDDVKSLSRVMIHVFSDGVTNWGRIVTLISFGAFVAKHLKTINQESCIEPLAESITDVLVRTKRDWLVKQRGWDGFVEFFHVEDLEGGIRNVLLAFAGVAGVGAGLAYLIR
Bcl-2-like protein 1, sequence (Q07817 whole entry): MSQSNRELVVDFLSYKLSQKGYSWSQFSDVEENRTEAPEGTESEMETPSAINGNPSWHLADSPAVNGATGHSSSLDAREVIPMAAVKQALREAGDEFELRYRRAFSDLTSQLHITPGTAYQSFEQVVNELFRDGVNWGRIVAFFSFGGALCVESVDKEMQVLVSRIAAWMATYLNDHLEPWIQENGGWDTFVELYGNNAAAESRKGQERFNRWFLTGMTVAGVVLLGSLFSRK

Row | IC50 (NCI-H1417) | IC50 (NCI-H1963) | IC50 (Bcl-2-like protein 1) | Ki (Bcl-2-like protein 1) | IC50 [5] | IC50 [6] | Compound | IC50 [1] | Activity (NCI-H146 [2]) | Activity (NCI-H146 [3]) | Activity (NCI-H146 [4]) | Ki [6]
1 | 412 nM | 59 nM | – | – | – | – | CN(C)CC[C@H](CSc1ccccc1)Nc1ccc(S(=O)(=O)NC(=O)c2ccc(N3CCN(Cc4ccccc4-c4ccc(Cl)cc4)CC3)cc2)cc1[N+](=O)[O-] [ABT 737] | 37 nM | Dose-dependent effect | Dose-dependent effect | Dose-dependent effect | –
2 | – | – | 11 nM | 1.2 nM | > 10000 nM | – | Cc1cc(-c2cccc(N3CCN(c4ccc(NS(=O)(=O)c5ccc(N[C@H](CCN(C)C)CSc6ccccc6)c([N+](=O)[O-])c5)cc4)CC3)c2)c(-c2ccc(Cl)cc2)n1C | > 10000 nM | – | – | – | –
3 | > 10000 nM | > 10000 nM | 291000 nM | 88000 nM | > 100000 nM | 103000 nM | Cc1c(C(=O)NCCCN2CCN(C)CC2)c(-c2ccccc2)c(-c2ccc(Cl)cc2)n1C | > 10000 nM | – | – | – | 38000 nM
4 | 154 nM | 60 nM | 7.7 nM | < 1 nM | > 2000 nM | 17.6 nM | Cc1c(C(=O)O)c(-c2cccc(N3CCN(c4ccc(NS(=O)(=O)c5ccc(N[C@H](CCN(C)C)CSc6ccccc6)c([N+](=O)[O-])c5)cc4)CC3)c2)c(-c2ccc(Cl)cc2)n1C1CC1 | 69 nM | – | – | – | 4.3 nM
5 | – | > 10000 nM | – | – | – | – | CN1CCN(CCCNC(=O)c2c(-c3ccccc3)c(-c3ccc(Cl)cc3)cn2CC[C@H](O)CO)CC1 | – | – | – | – | –

Row | Compound | IC50 (NCI-H1417) | IC50 (NCI-H1963) | IC50 (Bcl-2-like protein 1) | Ki (Bcl-2-like protein 1) | IC50 [5] | IC50 [6] | IC50 [1] | Activity (NCI-H146 [2]) | Activity (NCI-H146 [3]) | Activity (NCI-H146 [4]) | Ki [6]
6 | Cc1c(C(=O)NCCCN2CCN(C)CC2)c(-c2cccc(N3CCN(c4ccc(NS(=O)(=O)c5ccc(N[C@H](CCN(C)C)CSc6ccccc6)c([N+](=O)[O-])c5)cc4)CC3)c2)c(-c2ccc(Cl)cc2)n1C | 258 nM | 72 nM | – | 2.4 nM | > 10000 nM | 2 nM | 110 nM | – | – | – | < 0.6 nM
